# According to ChEMBL document CHEMBL3351543, “Novel Type of Prodrug Activation through a Long-Range O,N-Acyl Transfer: A Case of Water-Soluble CREB Inhibitor” (ACS Med Chem Lett, 2014):
# Assays:
# MDA-MB-231 = assay: Growth inhibition of human MDA-MB-231 cells after 72 hrs by MTT assay; assay type: functional; conditions: MDA-MB-231, 72 h
# Method in brief: (§1)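 Cancer cells exposed to compounds for 72 h; growth measured by MTT assay. GI50 is the concentration giving 50% growth inhibition, highest concentration tested 100 μM. Mean ± SD of at least two independent experiments.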
# A549 = assay: Growth inhibition of human A549 cells after 72 hrs by MTT assay; assay type: functional, cell-based; conditions: A549, 72 h; method in brief: as §1
# MCF7 = assay: Growth inhibition of human MCF7 cells after 72 hrs by MTT assay; assay type: functional; conditions: MCF7, 72 h; method in brief: as §1
# [1] = Inhibition of CREB (unknown origin) assessed as reduction in KIX-KID interaction after 20 to 24 hrs by renilla luciferase complementation assay; parameters: species or system Homo sapiens
# Method in brief: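 In vitro Renilla luciferase complementation assay of KIX–KID interaction, run at 4 °C. Highest concentration tested 50 μM. IC50 given as mean ± SD of at least two independent experiments.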
# [2] = Inhibition of CREB (unknown origin) expressed in HEK293T cells assessed as reduction in CREB-mediated gene tanscription after 5 hrs by luciferase reporter gene assay; assay type: cell-based; conditions: Homo sapiens, HEK-293T
# Method in brief: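 CREB-Renilla luciferase reporter assay in living HEK 293T cells measuring CREB-mediated gene transcription. Highest concentration tested 50 μM. IC50 given as mean ± SD of at least two independent experiments.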
# MDA-MB-468 = assay: Growth inhibition of human MDA-MB-468 cells after 72 hrs by MTT assay; assay type: functional; conditions: MDA-MB-468, 72 h; method in brief: as §1
# [3] = Drug level in PBS buffer treated with 2-(3-(3-Aminopropoxy)-2-naphthamido)-5-chlorophenyl 3-(3-Aminopropoxy)-2-naphthoate dihydrochloride at room temperature assessed as compound formation; assay type: physicochemical
# Method in brief: (§2)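 Compound incubated in PBS at room temperature at pH 7.40, 6.98, 6.48 or 6.01. Aliquots taken at set times were analysed by RP-HPLC, and percent parent remaining was quantified per chromatogram. Data fitted to first-order kinetics to derive t1/2; mean ± SD of two independent experiments.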
# [4] = Retention time of the compound by HPLC method; assay type: physicochemical
# [5] = Aqueous solubility in water; assay type: physicochemical
# HEK-293T = assay: Inhibition of CREB in HEK293T cells assessed as reduction in forskolin-induced NR4A2 mRNA expression at 2.5 uM pre-incubated for 1 hrs before forskolin stimulation for 45 mins by RT-PCR method; assay type: cell-based; conditions: Homo sapiens
# Method in brief: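 HEK 293T cells pretreated with compounds for 1 h, then forskolin added for a further 45 min. Endogenous NR4A2 mRNA quantified by qRT-PCR as relative level; significance by Student's t test.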
# [6] = Half life in PBS buffer at pH 6.48 by RP-HPLC method; assay type: ADME; method in brief: as §2
# [7] = Half life in PBS buffer at pH 6.01 by RP-HPLC method; assay type: ADME; method in brief: as §2
# [8] = Half life in Dulbecco's Modified eagle medium at pH 7.7 containing 10% fetal bovine serum; assay type: ADME; conditions: cattle, Dulbecco's Modified Eagle medium with 10% fetal bovine serum
# Method in brief: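 Compound incubated at 37 °C in DMEM with 10% FBS. At set times an aliquot was mixed with 9 volumes of acetonitrile to precipitate protein, and the supernatant was analysed by RP-HPLC with UV detection at 254 nm against an internal standard.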
# [9] = Half life in PBS buffer at pH 6.98 by RP-HPLC method; assay type: ADME; method in brief: as §2
# [10] = Half life in PBS buffer at pH 7.4 at 4 degC by RP-HPLC method; assay type: ADME
# [11] = Half life in PBS buffer at pH 7.4 by RP-HPLC method; assay type: ADME; method in brief: as §2
GI50 (MDA-MB-231) [nM],IC50 (A549) [nM],GI50 (MCF7) [nM],IC50 [1] [µM],IC50 [2] [nM],GI50 (MDA-MB-468) [nM],Drug metabolism [3],Retention_time [4] [min],solubility [5] [µg/mL],half-life [6] [min],half-life [7] [min],half-life [8] [min],half-life [9] [min],half-life [10] [min],half-life [11] [min],Structure (SMILES),fold change (FC) (HEK-293T)
2190,2730,1850,> 50,26200,1200,,,,,,,,,,NCCCOc1cc2ccccc2cc1C(=O)Nc1ccc(Cl)cc1O,
1300,590,,4.4,2270,330,,,> 100000,115,448,< 5,37.7,1440,27.3,Cl.NCCCOc1cc2ccccc2cc1C(=O)Nc1ccc(Cl)cc1OC(=O)c1cc2ccccc2cc1OCCCN,10

# More lines, now with the values behind:
Structure (SMILES),GI50 (MDA-MB-231) [nM],IC50 (A549) [nM],GI50 (MCF7) [nM],IC50 [1] [µM],IC50 [2] [nM],GI50 (MDA-MB-468) [nM],Drug metabolism [3],Retention_time [4] [min],solubility [5] [µg/mL],half-life [6] [min],half-life [7] [min],half-life [8] [min],half-life [9] [min],half-life [10] [min],half-life [11] [min],fold change (FC) (HEK-293T)
COc1cc2ccccc2cc1C(=O)Nc1ccc(Cl)cc1O,> 100000,> 100000,> 100000,> 50,> 50000,> 100000,,,,,,,,,,
Cl.NCCCOc1cc2ccccc2cc1C(=O)NCCCOc1cc2ccccc2cc1C(=O)Nc1ccc(Cl)cc1O,370,290,140,19.7,2220,220,metabolite_detected,12.2,120,,,,,,,10
O=C(Nc1ccc(Cl)cc1)c1cc2ccccc2cc1O,2350,2900,2810,2.9,2290,1460,,,,,,,,,,
COc1cc2ccccc2cc1C(=O)Nc1ccc(Cl)cc1OC(=O)c1cc2ccccc2cc1OC,23500,8780,,0.17,1950,8110,,,< 100,,,1200,,,,
